Drawing on ChEMBL document CHEMBL1137852, “Novel fluoro- and hydroxyl-containing jasmonate derivatives as highly efficient elicitors in suspension cultures of Taxus chinensis” (2004), this text covers Activity for seven compounds.

Holding throughout (format): functional
A short description of assay [1]: Eliciting activity on Tc (taxuyunnanine C) content in cell cultures of Taxus chinensis. The gist of the method:
(§1)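 T. chinensis suspension cells grown in 50 mL medium in 250-mL flasks. Elicitor added on day 7 after inoculation in ethanol (1 µL per mL medium); controls received an equal volume of ethanol. Tc measured by reverse-phase HPLC and expressed as mg per g dry cells; maximum content within 21 days reported. Triplicate cultures, mean ± S.D.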

A short description of assay [2]: Eliciting activity on Tc (taxuyunnanine C) production in cell cultures of Taxus chinensis. The gist of the method:
(§2)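 T. chinensis suspension cells grown in 50 mL medium in 250-mL flasks. Elicitor added on day 7 post-inoculation in ethanol (1 µL per mL medium); controls received an equal volume of ethanol. Tc quantified by reverse-phase HPLC; maximum volumetric production (mg/L) within 21 days reported. Triplicate cultures, mean ± S.D.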

A short description of assay [3]: Effect on Tc (taxuyunnanine C) production in cell cultures of Taxus chinensis at a concentration of 0 uM. The gist of the method: as §2
Assay [4] in a line: Effect on Tc (taxuyunnanine C) production in cell cultures of Taxus chinensis at a concentration of 1 uM. The gist of the method:
as §2

Assay [5] is described as follows: Effect on Tc (taxuyunnanine C) production in cell cultures of Taxus chinensis. The gist of the method: as §2
Assay [6] can be described thus: Effect on Tc (taxuyunnanine C) production in cell cultures of Taxus chinensis at a concentration of 10 uM. The procedure, abridged:
as §2

Assay [7] is described as follows: Effect on Tc (taxuyunnanine C) content in cell cultures of Taxus chinensis at a concentration of 0 uM. The gist of the method: as §1
The nature of assay [8]: Effect on Tc (taxuyunnanine C) content in cell cultures of Taxus chinensis at a concentration of 1 uM. The gist of the method:
as §1

A short description of assay [9]: Effect on Tc (taxuyunnanine C) content in cell cultures of Taxus chinensis at a concentration of 10 uM. The procedure, abridged: as §1
Assay [10] can be described thus: Effect on Tc (taxuyunnanine C) content in cell cultures of Taxus chinensis at a concentration of 100 uM. The procedure, abridged:
as §1

The nature of assay [11]: Effect on Tc (taxuyunnanine C) content in cell cultures of Taxus chinensis at a concentration of 500 uM. The procedure, abridged:
as §1

Assay [12] can be described thus: Effect on Tc (taxuyunnanine C) content in cell cultures of Taxus chinensis. The procedure, abridged: as §1
A short description of assay [13]: Effect on Tc (taxuyunnanine C) production in cell cultures of Taxus chinensis at a concentration of 100 uM. The procedure, abridged: as §2
Assay [14] is described as follows: Effect on Tc (taxuyunnanine C) production in cell cultures of Taxus chinensis at a concentration of 500 uM. The procedure, abridged:
as §2

Take `CC/C=C/CC1C(=O)CCC1CC(=O)OCCO` (centres undefined): the Activity stood at 38.1 mg/g DW in assay [1] and 464 mg/L in assay [2].

As to `CC/C=C/CC1C(=O)CCC1CC(=O)OC` (centres undefined), the Activity was 29.2 mg/g DW in assay [1] and 386 mg/L in assay [2].

As for `CC/C=C/CC1C(=O)CCC1CC(=O)OCCOCCO` (centres undefined), the results for the Activity in assay [1] and in assay [2] were 31.4 mg/g DW and 417 mg/L, respectively.

Consider `CC/C=C/CC1C(=O)CCC1CC(=O)OCC(F)(F)C(F)(F)F` (centres undefined), for which the Activity in assay [1] came out at 38.22 mg/g DW; in assay [2] it was 480.5 mg/L.

Regarding `CC/C=C/CC1C(=O)CCC1CC(=O)OCCC` (centres undefined), the results for the Activity in assay [1] and in [2] were 27.9 mg/g DW and 357 mg/L, respectively.

Consider `CC/C=C/CC1C(=O)CCC1CC(=O)OCC(F)(F)F` (centres undefined), for which the Activity worked out at 34.94 mg/g DW in [1] and 440.3 mg/L in assay [2].

Take `CC/C=C/CC1C(=O)CCC1CC(=O)OCC(O)CO` (centres undefined): the Activity was 128 mg/L in assay [3]; 160 mg/L in assay [4]; 550 mg/L in assay [5]; 358 mg/L in [6]; 9.4 mg/g DW in assay [7]; 11.6 mg/g DW in assay [8]. Besides, the Activity in [9] came out at 27 mg/g DW; in assay [10], 43.2 mg/g DW; in assay [11] it was 49.8 mg/g DW; in [12] it was 47.2 mg/g DW; in assay [13], 544 mg/L; in assay [14] it was 522 mg/L.
